Here are results for 16 molecules from ChEMBL document CHEMBL2375228, “4-Bromo-2-(piperidin-1-yl)thiazol-5-yl-phenyl methanone (12b) inhibits Na+/K(+)-ATPase and Ras oncogene activity in cancer cells” (Eur J Med Chem, 2013).

Active and inactive are the calls of the source. The rule behind the calls is not given here.

By IC50 is commonly meant the concentration that inhibits the measured activity by half. Read a high IC50 as a need for much substance.

A short description of series [1]: Cytotoxicity against human Hs683 cells after 72 hrs by MTT assay. It counts as functional, cell-based. The following applies: Hs 683, 72 h. The essentials: (§1)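 Cells grown in RPMI with 10% heat-inactivated fetal calf serum and exposed to compound for 72 h. Overall growth read by MTT colorimetric assay; IC50 derived from it. Six replicates per condition.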
For orientation: Formazan colour is commonly taken as a measure of viable cells.

A short description of series [2]: Cytotoxicity against human U373 cells after 72 hrs by MTT assay. The series is classed as functional, cell-based, U-373MG ATCC. The following applies: U373 MG. The essentials:
as §1

In series [3] the test system is PC-3. The experiment in a line: Cytotoxicity against human PC3 cells after 72 hrs by MTT assay. The following applies: PC-3, 72 h. The series is classed as functional, cell-based. The essentials: as §1
Series [4] relates to MCF7. As to the kind of experiment: Cytotoxicity against human MCF7 cells after 72 hrs by MTT assay. It counts as functional, cell-based. The following applies: MCF7, 72 h. In outline: as §1
For series [5], the system named is A549. The experiment in a line: Cytotoxicity against human A549 cells after 72 hrs by MTT assay. The series is classed as functional, cell-based. The following applies: A549, 72 h. In outline:
as §1

In series [6] the test system is SK-MEL-28. The experiment in a line: Cytotoxicity against human SK-MEL-28 cells after 72 hrs by MTT assay. The series is classed as functional, cell-based. The following applies: SK-MEL-28, 72 h. The essentials: as §1
For series [7], the system named is Hs 683. The experiment in a line: Inhibition of RAS oncogene activity in human Hs683 cells at 2 mM after 5 to 29 mins by ELISA. It counts as cell-based. The following applies: in the assay text read “5 to 20 mins” for “5 to 29 mins”. In outline: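 Hs683 glioma cells treated with 2 mM for 5 and 20 min, lysed, 100 µg protein used. GTP-Ras captured by GST-Raf-RBD and detected with H-Ras antibody, HRP secondary and chemiluminescence.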

The species entered for series [8] is Cavia porcellus. The experiment in a line: Inhibition of guinea pig brain Na+/K+-ATPase at 1 mM preincubated for 10 mins measured after 30 mins relative to control.
Series [9] in a line: Growth inhibition of NMRI mouse astrocytes at 30 to 300 uM after 72 hrs by MTT assay. The following applies: read-out: GI. It counts as cell-based, Astrocyte. The essentials:
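Mouse astrocyte primocultures were plated in uncoated T25 flasks for 72 h, medium was changed and cells grown to confluence. Tested at 0, 30, 60 and 300 µM by MTT colorimetric assay.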

The subject of series [10] is PC-3. As to the kind of experiment: Ratio of perillyl alcohol IC50 to compound IC50 for human PC3 cells. It counts as functional.
For series [11], the system named is SK-MEL-28. The experiment in a line: Ratio of perillyl alcohol IC50 to compound IC50 for human SK-MEL-28 cells. The series is classed as functional.
A short description of series [12]: Selectivity index for human U373 cells over NMRI mouse astrocytes. Details: species or system U-373MG ATCC.
Series [13] in a line: Growth inhibition of NMRI mouse astrocytes after 72 hrs by MTT assay. The series is classed as cell-based. The following applies: Astrocyte.
Series [14] relates to MCF7. As to the kind of experiment: Ratio of perillyl alcohol IC50 to compound IC50 for human MCF7 cells. It counts as functional.
Series [15] can be described thus: Ratio of perillyl alcohol IC50 to compound IC50 for human U373 cells. The series is classed as functional, U-373MG ATCC.
Series [16] relates to Hs 683. As to the kind of experiment: Selectivity index for NMRI mouse astrocytes over human Hs683 cells.
Series [17] is described as follows: Chemical stability of the compound in RPMI culture medium after 72 hrs by mass spectroscopic analysis. The series is classed as physicochemical. In outline: (§2)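 5 mM DMSO stock diluted 100-fold in water or RPMI and held at 37 °C for 72 h. Samples infused into ESI-QTOF MS (positive mode, scan 110–950 m/z) with FA 0.2%-MeOH 50:50 as solvent.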
For series [18], the system named is Hs 683. The experiment in a line: Ratio of perillyl alcohol IC50 to compound IC50 for human Hs683 cells. The series is classed as functional.
The subject of series [19] is A549. The experiment in a line: Ratio of perillyl alcohol IC50 to compound IC50 for human A549 cells. It counts as functional.
Series [20] in a line: Chemical stability of the compound in water after 72 hrs by mass spectroscopic analysis. It counts as physicochemical. The following applies: buffer. In outline: as §2
For series [21], the system named is Hs 683. As to the kind of experiment: Cytostatic activity against human Hs683 cells at 40 uM after 48 to 72 hrs by videomicroscopic analysis relative to control. It counts as functional. The essentials: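 Hs683 glioma cells, untreated or at 40 µM, filmed by computer-assisted phase-contrast videomicroscopy over 72 h, one image every 4 min (1080 images), in triplicate. Growth rate = cell count in last image / first image. GGR index = treated ratio / control ratio.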

For the molecule `CC(=O)c1sc(N2CCOCC2)nc1Cl`, the half-maximal inhibitory concentration (IC50) in [1] was > 100 µM; in series [2], 83 µM; in [3], > 100 µM; in [4], 88 µM; in [5] it was > 100 µM; in series [6], > 100 µM.
For the molecule `C=C(C)[C@@H]1CC=C(CO)CC1` [PERILLYL ALCOHOL], the concentration for half-maximal inhibition (IC50) in [1], in series [2], in series [3], in series [4], in [5] and in series [6] was > 1000 µM each time. The inhibition entry in series [7] is “Active”.
For the molecule `O=C(c1ccccc1)c1sc(N2CCOCC2)nc1Br`, the IC50 in series [1] was 93 µM; in [2], > 100 µM; in series [3], > 100 µM; in series [4], 51 µM; in series [5], 84 µM; in series [6] it was > 100 µM.
For `COC(=O)c1sc2nc(N3CCCCC3)sc2c1C`, the IC50 in series [1] is > 100 µM; in series [2], > 100 µM; in series [3] it was 93 µM; in [4], 90 µM; in series [5] it was > 100 µM; in series [6], > 100 µM.
`CSc1nc(Cl)c(C(=O)c2ccccc2)s1`: the 50% inhibitory concentration (IC50) in series [1] was > 100 µM; in series [2], > 100 µM; in series [3], > 100 µM; in series [4], 91 µM; in [5], > 100 µM; in [6] it was > 100 µM.
Consider `CCOC(=O)c1sc(N2CCCC2)nc1Cl`, for which the IC50 in series [1] was 54 µM; in series [2] it was > 100 µM; in series [3], 78 µM; in series [4], 79 µM; in series [5], 61 µM; in series [6], 82 µM.
For `COC(=O)c1sc2nc(SC)sc2c1C`, the IC50 is 79 µM in series [1]; 92 µM in series [2]; 90 µM in series [3]; 69 µM in [4]; 78 µM in series [5]; > 100 µM in series [6].
As for `COC(=O)c1sc2nc(N3CCCC3)sc2c1C`, the IC50 was 91 µM in [1]; 89 µM in [2]; > 100 µM in series [3]; 56 µM in series [4]; 86 µM in series [5]; > 100 µM in series [6].
Consider `N#Cc1sc(N2CCCCC2)nc1Br`, for which the half-maximal inhibitory concentration (IC50) in series [1] was 84 µM; in series [2] it was > 100 µM; in series [3], > 100 µM; in series [4] it was 77 µM; in series [5], 93 µM; in series [6], > 100 µM.
With `N#Cc1sc(N2CCCC2)nc1Cl`, the IC50 in series [1] is > 100 µM; in [2], > 100 µM; in [3] it was > 100 µM; in series [4] it was 99 µM; in [5], > 100 µM; in [6], > 100 µM.
As for `O=C(c1ccccc1)c1sc(N2CCCC2)nc1Br`, the IC50 in series [1] was > 100 µM; in series [2] it was > 100 µM; in series [3] it was > 100 µM; in series [4], 69 µM; in [5], 97 µM; in [6], > 100 µM.
Take `O=C(c1ccccc1)c1sc(N2CCOCC2)nc1Cl`: the half-maximal inhibitory concentration (IC50) in [1] was > 100 µM; in series [2], 92 µM; in series [3], > 100 µM; in series [4] it was 70 µM; in series [5], 78 µM; in [6], > 100 µM.
Consider `CSc1nc(Br)c(C(=O)c2ccccc2)s1`, for which the IC50 in series [1] was > 100 µM; in series [2] it was 89 µM; in series [3] it was > 100 µM; in series [4] it was 67 µM; in series [5] it was 97 µM; in [6], > 100 µM.
Consider `O=C(c1ccccc1)c1sc(N2CCCC2)nc1Cl`, for which the IC50 was 44 µM in series [1]; 82 µM in series [2]; > 100 µM in [3]; 63 µM in series [4]; 50 µM in series [5]; 98 µM in series [6].
`COC(=O)c1sc2nc(N3CCOCC3)sc2c1C`: the IC50 in series [1] was 92 µM; in series [2] it was > 100 µM; in series [3] it was > 100 µM; in series [4], 78 µM; in series [5], 96 µM; in series [6] it was > 100 µM.
Consider `O=C(c1ccccc1)c1sc(N2CCCCC2)nc1Cl`, for which the inhibition in series [8] was > 50%. In series [9], the inhibition at 72 h, up to 300 µM was < 50%. The “Ratio IC50” value in series [10], in [11], in series [14], in series [15], in [18] and in [19] was 10 throughout. Also, the half-maximal inhibitory concentration (IC50) in [1] was 36 µM; in [2], 96 µM; in [3] it was 69 µM; in [13], > 300 µM; in [4] it was 56 µM; in [5], 41 µM. Further, in series [6], the midpoint of inhibition, the IC50, lay at 91 µM. Besides, the “Selectivity Index” value in [12] and in [16] was >5 in each case. For the same molecule, the Stability result in [17] and in [20] was “Stable” throughout. In series [21], this molecule registered an Activity of 40%.
